Measured values published in ChEMBL document CHEMBL1128398, “Structure-activity relationship of alpha-galactosylceramides against B16-bearing mice” (1995).

Legend:
[1] = tested on: B16; assay: Tumor Growth Inhibitory effect (TGIR) on mice subcutaneously inoculated with B16 cells (chemotherapeutic agent, mitomycin C (MMC)); type: functional, Mus musculus; set-up: concentration or dose not given beside the values
Procedure, shortened: (§1)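 Groups of six female BDF1 mice received B16 melanoma (1 × 10^6 cells/mouse) s.c. on day 0. AGL analogues were given i.v. at 100 μg/kg on days 1, 5 and 9, and MMC at 5 mg/kg i.p. on day 1; controls were untreated. Tumor volume (length × width × height/2, by callipers) was read on days 8, 12, 16 and 20. TGIR = [1 − mean test volume/mean control volume] × 100, and the maximum value is reported.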

[2] = tested on: B16; assay: Tumor Growth Inhibitory effect (TGIR) on mice subcutaneously inoculated with B16 cells (compound alone (single)); type: functional, Mus musculus; set-up: concentration or dose not given beside the values; procedure, shortened: as §1
[3] = tested on: B16; assay: Tumor Growth Inhibitory effect (TGIR) on mice subcutaneously inoculated with B16 cells (compound plus MMC); type: functional, Mus musculus; set-up: concentration or dose not given beside the values; procedure, shortened: as §1
[4] = species: Mus musculus; assay: Lymphocyte Proliferation Stimulatory effect was tested on mouse spleen cells and evaluated for at 6 h [3H]TdR (tritium-thymidine) pulse and uptake into cells at 1 ng/mL; type: functional
Procedure, shortened: (§2)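 BALB/c spleen cells (2 × 10^5 cells/well, no stimulator cells) were cultured in 10% FCS RPMI 1640 with compound at 37 °C in 5% CO2 for 2–3 days. A 6 h [3H]TdR pulse followed, and uptake was counted by liquid scintillation. Run in triplicate.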

[5] = species: Mus musculus; assay: Lymphocyte Proliferation Stimulatory effect was tested on mouse spleen cells and evaluated for at 6 h [3H]TdR (tritium-thymidine) pulse and uptake into cells at 10 ng/mL; type: functional; procedure, shortened: as §2
[6] = species: Mus musculus; assay: Lymphocyte Proliferation Stimulatory effect was tested on mouse spleen cells and evaluated for at 6 h [3H]TdR (tritium-thymidine) pulse and uptake into cells at 100 ng/mL; type: functional; procedure, shortened: as §2
[7] = species: Homo sapiens; assay: Lymphocyte Proliferation Stimulatory effect on human umbilical cord blood at 100 ng/mL and measured for [3H]TdR (tritium-thymidine) uptake (percent of control); type: functional
Procedure, shortened: (§3)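 Mononuclear cells were isolated from human peripheral blood or umbilical cord blood and plated at 1 × 10^5 cells/well in RPMI 1640 with 10% autologous plasma, with compound. After 4 days of incubation, a 6 h [3H]TdR pulse was given and uptake was counted by scintillation. Run in triplicate.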

[8] = species: Homo sapiens; assay: Lymphocyte Proliferation Stimulatory effect on human umbilical cord blood at 1 ng/mL and measured for [3H]TdR (tritium-thymidine) uptake (percent of control); type: functional; procedure, shortened: as §3
[9] = species: Homo sapiens; assay: Lymphocyte Proliferation Stimulatory effect on human umbilical cord blood at 10 ng/mL and measured for [3H]TdR (tritium-thymidine) uptake (percent of control); type: functional; procedure, shortened: as §3
[10] = species: Homo sapiens; assay: Lymphocyte Proliferation Stimulatory effect on human peripheral blood at 1 ng/mL and measured for [3H]TdR (tritium-thymidine) uptake (percent of control); type: functional; procedure, shortened: as §3
[11] = species: Homo sapiens; assay: Lymphocyte Proliferation Stimulatory effect on human peripheral blood at 10 ng/mL and measured for [3H]TdR (tritium-thymidine) uptake (percent of control); type: functional; procedure, shortened: as §3
[12] = species: Homo sapiens; assay: Lymphocyte Proliferation Stimulatory effect on human peripheral blood at 100 ng/mL and measured for [3H]TdR (tritium-thymidine) uptake (percent of control); type: functional; procedure, shortened: as §3
[13] = tested on: Mus musculus; assay: Compound is administered at days 6, 10, and 14.Tumor volume of each mouse is measured on days 8, 12, 16 and 20(chemotherapeutic agent, mitomycin C (MMC)); type: functional
[14] = tested on: Mus musculus; assay: Compound is administered at days 6, 10, and 14.Tumor volume of each mouse is measured on days 8, 12, 16 and 20(compound alone (single)); type: functional
[15] = tested on: Mus musculus; assay: Compound is administered at days 6, 10, and 14.Tumor volume of each mouse is measured on days 8, 12, 16 and 20(compound plus MMC); type: functional
[16] = species: Mus musculus; assay: Lymphocyte Proliferation Stimulatory effect on Allogenic MLR at 10 ng/mL and measured for [3H]TdR (tritium-thymidine) uptake (percent of control); type: functional
Procedure, shortened: (§4)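 Responders were BALB/c spleen cells and stimulators were C57BL/6 spleen cells pretreated with MMC (50 μg/mL, 30 min). Both were plated at 1 × 10^5 cells in 10% FCS RPMI 1640, with compounds added at plating. Culture was at 37 °C in 5% CO2 for 2–3 days, then a 6 h [3H]TdR pulse with scintillation counting. Run in triplicate.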

[17] = species: Mus musculus; assay: Lymphocyte Proliferation Stimulatory effect on Allogenic MLR at 100 ng/mL and measured for [3H]-TdR (tritium-thymidine) uptake (percent of control); type: functional; procedure, shortened: as §4
[18] = species: Mus musculus; assay: Lymphocyte Proliferation Stimulatory effect on Allogenic MLR at 0.1 ng/mL and measured for [3H]TdR (tritium-thymidine) uptake (percent of control); type: functional; procedure, shortened: as §4
[19] = species: Mus musculus; assay: Lymphocyte Proliferation Stimulatory effect on Allogenic MLR at 1 ng/mL and measured for [3H]TdR (tritium-thymidine) uptake (percent of control); type: functional; procedure, shortened: as §4
[20] = species: Mus musculus; assay: Lymphocyte Proliferation Stimulatory effect on allogenic MLR at a concentration of 100n g/mL; type: functional; procedure, shortened: as §4
[21] = species: Mus musculus; assay: Lymphocyte Proliferation Stimulatory effect on allogenic MLR at a concentration of 10 ng/mL; type: functional; procedure, shortened: as §4
[22] = species: Mus musculus; assay: Lymphocyte Proliferation Stimulatory effect on allogenic MLR at a concentration of 1 ng/mL; type: functional; procedure, shortened: as §4
[23] = species: Mus musculus; assay: Lymphocyte Proliferation Stimulatory effect on mouse spleen cell at a concentration of 100n g/mL; type: functional; procedure, shortened: as §2
[24] = species: Mus musculus; assay: Lymphocyte Proliferation Stimulatory effect on mouse spleen cell at a concentration of 10 ng/mL; type: functional; procedure, shortened: as §2
[25] = species: Mus musculus; assay: Lymphocyte Proliferation Stimulatory effect on mouse spleen cell at a concentration of 1 ng/mL; type: functional; procedure, shortened: as §2

Compound	Tumor growth inhibition ratio (max TGIR) [1] [%]	Control [2] [%]	Control [3] [%]	Control [4] [%]	Control [5] [%]	Control [6] [%]	other results
CCCCCCCCCCCCCCCCCC(=O)N[C@@H](CO[C@H]1O[C@@H](CO)[C@H](O)[C@H](O)[C@@H]1O)[C@H](O)CCCCCCCCCCCCCCC	64.1	78.1	80.3	155	383	645	–
CCCCCCCCCCCCCCC[C@@H](O)[C@H](CO[C@H]1O[C@@H](CO)[C@H](O)[C@H](O)[C@@H]1O)NC(=O)CCCCCCCCCCCCC	64.1	54.2	84.4	249	1010	1664	–
CCCCCCCCCCCCCCCCCCCCCCCC(=O)N[C@H](CCCCCCCCCCCCCCCC)CO[C@H]1O[C@@H](CO)[C@H](O)[C@H](O)[C@@H]1O	80	40.7	91.4	90	100	147	–
CCCCCCCCCCCCCCCCCCCCCCCC(=O)N[C@@H](CO[C@H]1O[C@@H](CO)[C@H](O)[C@H](O)[C@@H]1O)[C@H](O)CCCCCCCCCCCCCCC	64	68.9	99.1	1115	1432	1494	–
CCCCCCCCCCCCCCCCCCCCCC[C@@H](O)C(=O)N[C@@H](CO[C@H]1O[C@@H](CO)[C@H](O)[C@H](O)[C@@H]1O)[C@H](O)[C@H](O)CCCCCCCCCCC	46.5	94.1	77.4	330	676	838	–
CCCCCCCCCCCCCCCCCCCCCC[C@@H](O)C(=O)N[C@@H](CO[C@H]1O[C@@H](CO)[C@H](O)[C@H](O)[C@@H]1O)[C@H](O)[C@H](O)CCCCCCCCCCCCCC	64	57.9	91.9	1060	1405	1552	–
CCCCCCCCCCCCCCCCCCCCCC[C@@H](O)C(=O)N[C@@H](CO[C@H]1O[C@@H](CO)[C@H](O)[C@H](O)[C@@H]1O)[C@H](O)[C@H](O)CCCCCCC	46.5	46.2	85.1	196	541	936	–
CCCCCCCCCCCCCCCCCCCCCCCC[C@@H](O)C(=O)N[C@@H](CO[C@H]1O[C@@H](CO)[C@H](O)[C@H](O)[C@@H]1O)[C@H](O)[C@H](O)CCCCCCCCCCCCCCCC	87.3	92.8	94.3	153	482	481	–
CCCCCCCCCCCCCCCCCCCCCCCC[C@@H](O)C(=O)N[C@@H](CO[C@H]1O[C@@H](CO)[C@H](O)[C@H](O)[C@@H]1O)[C@H](O)CCCCCCCCCCCCCCC	–	–	–	–	–	–	Control [7]: 362%; Control [8]: 210%; Control [9]: 238%
CCCCCCCCCCCCCCCCCCCCCC(=O)N[C@@H](CO[C@H]1O[C@@H](CO)[C@H](O)[C@H](O)[C@@H]1O)[C@H](O)CCCCCCCCCCCCCCC	39.4	56.9	85	378	992	875	–
CCCCCCCCCCCCCCCCCCCC(=O)N[C@@H](CO[C@H]1O[C@@H](CO)[C@H](O)[C@H](O)[C@@H]1O)[C@H](O)CCCCCCCCCCCCCCC	39.4	53.1	90.4	177	791	1009	–
CCCCCCCCCCCCCCCCCCCCCC[C@@H](O)C(=O)N[C@@H](CO[C@H]1O[C@@H](CO)[C@H](O)[C@H](O)[C@@H]1O)[C@H](O)CCCCCCCCCCCCCCC	70.7	81.3	98.5	397	898	872	–
CCCCCCCCCCCCCCCCCCCCCCCC(=O)N[C@@H](CO[C@H]1O[C@@H](CO)[C@H](O)[C@H](O)[C@@H]1O)[C@H](O)[C@H](O)CCCCCCCCCCCCCC	64.8	65	90.8	198	642	790	–
CCCCCCCCCCCCCCCCCCCCCCCC[C@@H](O)C(=O)N[C@@H](CO[C@H]1O[C@@H](CO)[C@H](O)[C@H](O)[C@@H]1O)[C@H](O)[C@H](O)CCCCCCCCCCCCCCC	87.3	72.3	97.1	221	488	673	–
CCCCCCCCCCCCCCCCCCCCCC[C@@H](O)C(=O)N[C@@H](CO[C@H]1O[C@@H](CO)[C@H](O)[C@H](O)[C@@H]1O)[C@H](O)[C@H](O)CCCCCCCCCCCCC	61.5	82.4	90.6	520	1491	1202	–
CCCCCCCCCCCCCCCCCCCCCCCC[C@@H](O)C(=O)N[C@@H](CO[C@H]1O[C@@H](CO)[C@H](O)[C@H](O)[C@@H]1O)[C@H](O)[C@H](O)CCCCCCCCCCCCCC	87.3	92.8	97.7	203	437	620	Control [7]: 586%; Control [8]: 382%; Control [9]: 582%; Control [10]: 332%; Control [11]: 352%; Control [12]: 470%; Control [13]: 67.6%; Control [14]: 69.8%; Control [15]: 85%; Control [16]: 250%; Control [17]: 280%; Control [18]: 118%; Control [19]: 180%
CCCCCCCCCCCCCCCCCCCCCC[C@@H](O)C(=O)N[C@@H](CO[C@H]1O[C@@H](CO)[C@H](O)[C@H](O)[C@@H]1O)[C@H](O)[C@H](O)CCCCCCCCCCCC(C)C (stereo in doubt; form 1)	61.5	86.8	94.6	282	524	879	[3H] TdR uptake [20]: 31219 c.p.m.; [3H] TdR uptake [21]: 38668 c.p.m.; [3H] TdR uptake [22]: 29143 c.p.m.; [3H] TdR uptake [23]: 23968 c.p.m.; [3H] TdR uptake [24]: 20746 c.p.m.; [3H] TdR uptake [25]: 7935 c.p.m.
CCCCCCCCCCCCCCCCCCCCCC[C@@H](O)C(=O)N[C@@H](CO[C@H]1O[C@@H](CO)[C@H](O)[C@H](O)[C@@H]1O)[C@H](O)[C@H](O)CCCCCCCCCCCC(C)C (stereo in doubt; form 2)	–	–	–	–	–	–	[3H] TdR uptake [20]: 32240 c.p.m.; [3H] TdR uptake [21]: 36713 c.p.m.; [3H] TdR uptake [22]: 36022 c.p.m.; [3H] TdR uptake [23]: 24264 c.p.m.; [3H] TdR uptake [24]: 19985 c.p.m.; [3H] TdR uptake [25]: 8230 c.p.m.
